Data set [1] in a line: Induction of nitric oxide release in phosphate buffer at 10^-4 M at pH 7.4 after 1 hr by Griess colorimetric method in presence of N-acetylcysteine. Particulars: pH 7.4, 1 h, 100 µM; call rule not given here. The class given is physicochemical. The method, boiled down:
(§1)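 Final drug concentration 10^-4 M, added from DMF into 1:1 50 mM phosphate buffer (pH 7.4)/MeOH containing 5 × 10^-4 M N-acetylcysteine, at 37 °C. Nitrite read with Griess reagent after 10 min at room temperature, absorbance at 546 nm. Calibration with sodium nitrite standards (10–80 nmol/ml). Reported as mol NO per mol, n = 4 reaction mixtures.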

A short description of data set [2]: Induction of nitric oxide release in phosphate buffer at 10^-4 M at pH 7.4 after 2 hrs by Griess colorimetric method in presence of N-acetylcysteine. The class given is physicochemical. Conditions: pH 7.4, 2 h, 100 µM. The method, boiled down: as §1
A short description of data set [3]: Induction of nitric oxide release in phosphate buffer at 10^-4 M at pH 7.4 after 3 hrs by Griess colorimetric method in presence of N-acetylcysteine. Particulars: pH 7.4, 3 h, 100 µM. It counts as physicochemical. The method in brief: as §1
(In general: Nitrite, measured by Griess reagent, commonly stands in for NO production.)

Data set [4] in a line: Induction of nitric oxide release in phosphate buffer at 10^-4 M at pH 7.4 after 4 hrs by Griess colorimetric method in presence of N-acetylcysteine. The class given is physicochemical. Conditions: pH 7.4, 4 h, 100 µM. The method, boiled down: as §1
Data set [5] in a line: Induction of nitric oxide release in phosphate buffer at 10^-4 M at pH 7.4 after 5 hrs by Griess colorimetric method in presence of N-acetylcysteine. The class given is physicochemical. Conditions: pH 7.4, 5 h, 100 µM. The method in brief:
as §1

Data set [6] in a line: Induction of nitric oxide release in phosphate buffer at 10^-4 M at pH 7.4 after 6 hrs by Griess colorimetric method in presence of N-acetylcysteine. The class given is physicochemical. Conditions: pH 7.4, 6 h, 100 µM. The method, boiled down:
as §1

The nature of data set [7]: Induction of nitric oxide release in HCl buffer at 10^-4 M at pH 1 after 1 hr by Griess colorimetric method in presence of N-acetylcysteine. The class given is physicochemical. Particulars: pH 1, 1 h, 100 µM. The method in brief:
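Same Griess nitrite procedure at 10^-4 M final drug with N-acetylcysteine at 37 °C, but with 0.1 N HCl (pH 1) in place of the pH 7.4 phosphate buffer. Absorbance at 546 nm against a sodium nitrite calibration curve.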

Data set [8] has as its system Rattus norvegicus. The data set can be described thus: Antiinflammatory activity in albino rat assessed as inhibition of carrageenan-induced paw edema at 0.28 mmol/kg, po administered 30 mins prior to carrageenan-challenge measured after 1 hr relative to control. It counts as functional. The method in brief: (§2)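 Male albino rats in groups of four were fasted 24 h with water allowed. Dosing was oral at 0.28 mmol/kg, suspended in 0.5% w/v CMC; controls got CMC alone. After 30 min, 0.1 ml of 1% carrageenan in saline went subplantar into the right hind paw and saline into the left. Paw thickness was read by caliper before and at 1–5 h. % inhibition = [(VR−VL)control−(VR−VL)treated]/(VR−VL)control ×100. Mean ± SEM, n = 4, one-way ANOVA vs control.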

The test system of data set [9] is Rattus norvegicus. The data set can be described thus: Antiinflammatory activity in albino rat assessed as inhibition of carrageenan-induced paw edema at 0.28 mmol/kg, po administered 30 mins prior to carrageenan-challenge measured after 2 hrs relative to control. The class given is functional. The method in brief: as §2
The test system of data set [10] is Rattus norvegicus. As to the kind of experiment: Antiinflammatory activity in albino rat assessed as inhibition of carrageenan-induced paw edema at 0.28 mmol/kg, po administered 30 mins prior to carrageenan-challenge measured after 3 hrs relative to control. It counts as functional. The method in brief:
as §2

Data set [11] has as its system Rattus norvegicus. The data set can be described thus: Antiinflammatory activity in albino rat assessed as inhibition of carrageenan-induced paw edema at 0.28 mmol/kg, po administered 30 mins prior to carrageenan-challenge measured after 4 hrs relative to control. The class given is functional. The method in brief:
as §2

The test system of data set [12] is Rattus norvegicus. As to the kind of experiment: Antiinflammatory activity in albino rat assessed as inhibition of carrageenan-induced paw edema at 0.28 mmol/kg, po administered 30 mins prior to carrageenan-challenge measured after 5 hrs relative to control. It counts as functional. The method, boiled down: as §2
Background: The carrageenan paw model is a standard test of acute inflammation.

Data set [13] has as its system Rattus norvegicus. As to the kind of experiment: Ulcerogenic activity in albino rat carrageenan-induced paw edema model assessed as ulcer index at 0.28 mmol/kg, po (reference value: 0.60 +/- 0.05). It counts as toxicity, organism-based. Conditions: in vivo. The method in brief:
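Rats given the compound orally at 0.28 mmol/kg, suspended in 0.5% aqueous CMC; vehicle-only control, n = 4 per group. Gastric ulcers graded by area: I (<1 mm²), II (1–3 mm²), III (>3 mm²). Ulcer index = 1×(level I count) + 2×(level II) + 3×(level III). Mean ± SEM, one-way ANOVA versus control.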

For data set [14], the system named is Rattus norvegicus. The data set can be described thus: Gastrointestinal toxicity in albino rat carrageenan-induced paw edema model assessed as decrease in thickness of gastric mucosa with marked loss of mucosal membrane at areas of ulceration at 0.28 mmol/kg, po by hematoxylin and eosin staining-based light microscopic analysis. It counts as organism-based. Particulars: in vivo. The method in brief: (§3)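 Rats were dosed orally at 0.28 mmol/kg, suspended in 0.5% aqueous CMC; vehicle-only animals served as controls. After ulcer scoring, stomach sections were stained with haematoxylin and eosin: acid-alcohol differentiation, then 1% eosin for 10 min. Sections were dehydrated, cleared in xylene, mounted and examined by light microscopy.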

For data set [15], the system named is Rattus norvegicus. The data set can be described thus: Gastrointestinal toxicity in albino rat carrageenan-induced paw edema model assessed as loss of morphology of glandular structures at 0.28 mmol/kg, po by hematoxylin and eosin staining-based light microscopic analysis. The class given is organism-based. Particulars: in vivo. The method, boiled down:
as §3

By inhibition in vivo is commonly meant the share of the control response that was lost under treatment. Consider `COc1cc(-c2nnc(SCC(=O)Nc3ccc(/C(C)=N/O)cc3)n2-c2ccccc2)cc(OC)c1OC`, for which the Activity was determined as 0.11 mol/mol in [1]; 0.14 mol/mol in [2]; 0.16 mol/mol in data set [3]; 0.25 mol/mol in data set [4]; 0.15 mol/mol in data set [5]; 0.14 mol/mol in data set [6]. For the same compound, in data set [7], the Activity entry is recorded as “Not Active”. The inhibition in vivo at 280 µmol/kg was 59% in the data set with Rattus norvegicus [8]; 62% with Rattus norvegicus [9]; 66% in the data set with Rattus norvegicus [10]; 75% in the data set with Rattus norvegicus [11]; 70% in the data set with Rattus norvegicus [12]. Also, the UI with Rattus norvegicus [13] was determined as 2.21.
As for `C=CCn1c(SCC(=O)Nc2ccc(/C(C)=N/O)cc2)nnc1-c1ccccc1`, the Activity in data set [1] worked out at 0.15 mol/mol; in data set [2], 0.2 mol/mol; in data set [3], 0.22 mol/mol; in data set [4], 0.24 mol/mol; in data set [5], 0.16 mol/mol; in data set [6] it was 0.15 mol/mol. In data set [7], the Activity result is given as “Not Active”. Besides, the inhibition in vivo at 280 µmol/kg with Rattus norvegicus [8] amounted to 61%; in the data set with Rattus norvegicus [9] it was 63%; with Rattus norvegicus [10] it was 73%; with Rattus norvegicus [11] it was 73%; in the data set on Rattus norvegicus [12] it was 71%. In addition, in the data set with Rattus norvegicus [13], the UI is on record as 0.64.
For the compound `CCn1c(SCC(=O)Nc2ccc(/C(C)=N/O)cc2)nnc1-c1ccc(OC)c(OC)c1`, the Activity in [1] was 0.15 mol/mol; in data set [2], 0.19 mol/mol; in data set [3], 0.25 mol/mol; in [4], 0.43 mol/mol; in data set [5] it was 0.36 mol/mol; in data set [6], 0.32 mol/mol. Also, the Activity entry in data set [7] is “Not Active”. The inhibition in vivo at 280 µmol/kg turned out to be 53% with Rattus norvegicus [8]; 65% in the data set on Rattus norvegicus [9]; 66% in the data set on Rattus norvegicus [10]; 75% in the data set on Rattus norvegicus [11]; 73% in the data set on Rattus norvegicus [12]. For the same compound, in the data set with Rattus norvegicus [13], the UI is on record as 3.43.
Regarding `CCn1c(SCC(=O)Nc2ccc(/C(C)=N/O)cc2)nnc1-c1ccc(OC)cc1`, the Activity is on record as 0.16 mol/mol in [1]; 0.2 mol/mol in data set [2]; 0.24 mol/mol in [3]; 0.29 mol/mol in [4]; 0.24 mol/mol in [5]; 0.23 mol/mol in data set [6]. Besides, the Activity entry in [7] is “Not Active”. The inhibition in vivo at 280 µmol/kg was found to be 54% in the data set with Rattus norvegicus [8]; 58% in the data set on Rattus norvegicus [9]; 60% in the data set on Rattus norvegicus [10]; 73% with Rattus norvegicus [11]; 65% with Rattus norvegicus [12]. In the data set with Rattus norvegicus [13], the UI came to 1.04.
`C=CCn1c(SCC(=O)Nc2ccc(/C(C)=N/O)cc2)nnc1-c1cc(OC)c(OC)c(OC)c1`: the Activity was 0.11 mol/mol in data set [1]; 0.15 mol/mol in data set [2]; 0.19 mol/mol in data set [3]; 0.24 mol/mol in data set [4]; 0.18 mol/mol in [5]; 0.16 mol/mol in [6]. For the same compound, the Activity result in data set [7] was “Not Active”. In addition, the inhibition in vivo at 280 µmol/kg with Rattus norvegicus [8] was 49%; in the data set with Rattus norvegicus [9], 53%; in the data set on Rattus norvegicus [10], 62%; in the data set with Rattus norvegicus [11], 72%; in the data set on Rattus norvegicus [12], 64%. Besides, in the data set on Rattus norvegicus [13], the UI worked out at 0.75.
In the case of `CCn1c(SCC(=O)Nc2ccc(/C(C)=N/O)cc2)nnc1-c1cc(OC)c(OC)c(OC)c1`, the Activity came out at 0.12 mol/mol in data set [1]; 0.13 mol/mol in [2]; 0.14 mol/mol in data set [3]; 0.22 mol/mol in data set [4]; 0.15 mol/mol in data set [5]; 0.14 mol/mol in data set [6]. Moreover, in [7], the Activity result was “Not Active”. The inhibition in vivo at 280 µmol/kg worked out at 29% in the data set with Rattus norvegicus [8]; 49% in the data set with Rattus norvegicus [9]; 70% in the data set on Rattus norvegicus [10]; 70% in the data set with Rattus norvegicus [11]; 61% with Rattus norvegicus [12]. Besides, the UI in the data set on Rattus norvegicus [13] is recorded as 0.83.
Consider `CCn1c(SCC(=O)Nc2ccc(/C(C)=N/O)cc2)nnc1-c1ccccc1`, for which the Activity was 0.11 mol/mol in data set [1]; 0.17 mol/mol in data set [2]; 0.2 mol/mol in data set [3]; 0.21 mol/mol in [4]; 0.14 mol/mol in data set [5]; 0.12 mol/mol in data set [6]. The Activity result in data set [7] is listed as “Not Active”. The inhibition in vivo at 280 µmol/kg with Rattus norvegicus [8] came out at 54%; in the data set on Rattus norvegicus [9] it was 57%; in the data set with Rattus norvegicus [10] it was 65%; with Rattus norvegicus [11] it was 77%; in the data set on Rattus norvegicus [12], 66%. Besides, in the data set on Rattus norvegicus [13], the UI was 1.18.
With `C=CCn1c(SCC(=O)Nc2ccc(/C(C)=N/O)cc2)nnc1-c1ccc(OC)cc1`, the Activity in [1] amounted to 0.15 mol/mol; in [2] it was 0.17 mol/mol; in [3] it was 0.23 mol/mol; in [4], 0.32 mol/mol; in [5] it was 0.23 mol/mol; in [6], 0.16 mol/mol. The Activity result in data set [7] was “Not Active”. Further, the inhibition in vivo at 280 µmol/kg in the data set on Rattus norvegicus [8] was determined as 54%; in the data set on Rattus norvegicus [9] it was 59%; with Rattus norvegicus [10], 63%; with Rattus norvegicus [11], 75%; with Rattus norvegicus [12] it was 72%. The UI with Rattus norvegicus [13] worked out at 2.69.
As to `COc1ccc(-c2nnc(SCC(=O)Nc3ccc(/C(C)=N/O)cc3)n2-c2ccccc2)cc1`, the Activity is on record as 0.13 mol/mol in data set [1]; 0.17 mol/mol in data set [2]; 0.24 mol/mol in [3]; 0.29 mol/mol in data set [4]; 0.24 mol/mol in data set [5]; 0.23 mol/mol in data set [6]. In [7], the Activity result is given as “Not Active”. In addition, the inhibition in vivo at 280 µmol/kg turned out to be 45% with Rattus norvegicus [8]; 56% with Rattus norvegicus [9]; 57% in the data set on Rattus norvegicus [10]; 69% with Rattus norvegicus [11]; 58% in the data set on Rattus norvegicus [12]. Besides, in the data set on Rattus norvegicus [13], the UI worked out at 1.61.
In the case of `C=CCn1c(SCC(=O)Nc2ccc(C(C)=O)cc2)nnc1-c1ccc(OC)c(OC)c1`, the inhibition in vivo at 280 µmol/kg with Rattus norvegicus [8] was 56%; in the data set with Rattus norvegicus [9], 57%; in the data set with Rattus norvegicus [10], 58%; with Rattus norvegicus [11], 70%; in the data set with Rattus norvegicus [12], 64%. Further, the UI in the data set on Rattus norvegicus [13] is 2.45. The Activity entry with Rattus norvegicus [14] and in the data set with Rattus norvegicus [15] was “Toxic” each time.
